Experimental data from ChEMBL document CHEMBL1955828, “Anti-mycobacterial activities of some cationic and anionic calix[4]arene derivatives” (Bioorg Med Chem, 2012).
In brackets after ≈: the same amount, converted by molar mass.

Key:
[1] = test system: Mycobacterium tuberculosis; assay: Antimycobacterial activity against Mycobacterium tuberculosis H37Rv after 6 days by MTT assay; assay type: functional, organism-based; details: 144 h
Method in brief: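 Twofold serial compound dilutions in Middlebrook 7H9 broth were inoculated with bacterial suspension in 7H9 (H37Rv, or INH-resistant MYC5165) and incubated 6 days. MTT (1 mg/mL) was then added, followed by 1 more day of incubation, solubilisation buffer, and OD read at 570 nm. MIC was the lowest concentration inhibiting growth relative to untreated bacilli, and IC50 was also determined.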

[2] = test system: Mycobacterium tuberculosis; assay: Antimycobacterial activity against Mycobacterium tuberculosis H37Rv at 1 uM after 6 days by MTT assay; assay type: functional; details: 144 h, read-out: GI
[3] = test system: Mycobacterium tuberculosis; assay: Antimycobacterial activity against Mycobacterium tuberculosis H37Rv at 10 uM after 6 days by MTT assay; assay type: functional; details: 144 h, read-out: GI
Escherichia coli = assay: Antibacterial activity against Escherichia coli ATCC 25922 by microdilution method; assay type: functional
Pseudomonas aeruginosa = assay: Antibacterial activity against Pseudomonas aeruginosa ATCC 27853 by microdilution method; assay type: functional
Staphylococcus aureus = assay: Antibacterial activity against Staphylococcus aureus ATCC 25923 by microdilution method; assay type: functional
Enterococcus faecalis = assay: Antibacterial activity against Enterococcus faecalis ATCC 29212 by microdilution method; assay type: functional
[4] = Cytotoxicity against human MRC5 cells by MTT assay; assay type: cell-based

Structure (SMILES) | MIC [1] | inhibition of growth at 1 µM [2] | inhibition of growth at 10 µM [3] | other results
Cc1ccnc(-c2cc(C)ccn2)c1 | 136 µM (≈ 25 µg/mL) | – | – | –
Cc1cccc(-c2cccc(COc3c4cc(S(=O)(=O)O)cc3Cc3cc(S(=O)(=O)O)cc(c3O)Cc3cc(S(=O)(=O)O)cc(c3OCc3cccc(-c5cccc(C)n5)n3)Cc3cc(S(=O)(=O)O)cc(c3O)C4)n2)n1 | > 50 µM | – | – | –
Cc1csc(-c2nc(COc3c4cc(S(=O)(=O)O)cc3Cc3cc(S(=O)(=O)O)cc(c3O)Cc3cc(S(=O)(=O)O)cc(c3OCc3csc(-c5nc(C)cs5)n3)Cc3cc(S(=O)(=O)O)cc(c3O)C4)cs2)n1 | > 50 µM | – | – | –
Cc1cccc(-c2cccc(COc3c4cc(CC(=O)O)cc3Cc3cc(CC(=O)O)cc(c3O)Cc3cc(CC(=O)O)cc(c3OCc3cccc(-c5cccc(C)n5)n3)Cc3cc(CC(=O)O)cc(c3O)C4)n2)n1 | > 50 µM | – | – | –
Cc1cccc(-c2cccc(COc3c4cc(CP(=O)(O)O)cc3Cc3cc(CP(=O)(O)O)cc(c3O)Cc3cc(CP(=O)(O)O)cc(c3OCc3cccc(-c5cccc(C)n5)n3)Cc3cc(CP(=O)(O)O)cc(c3O)C4)n2)n1 | 50 µM (≈ 58.2 µg/mL) | – | – | IC50 [1]: 12400 nM
NCCc1cc2c(O)c(c1)Cc1cc(CCN)cc(c1O)Cc1cc(CCN)cc(c1O)Cc1cc(CCN)cc(c1O)C2 | 3.2 µM (≈ 1.91 µg/mL) | 27% | 76% | IC50 [1]: 400 nM
Cc1cccc(-c2cccc(COc3c4cc(CCN)cc3Cc3cc(CCN)cc(c3O)Cc3cc(CCN)cc(c3OCc3cccc(-c5cccc(C)n5)n3)Cc3cc(CCN)cc(c3O)C4)n2)n1 | – | 7% | 0% | –
Cc1csc(-c2nc(COc3c4cc(CCN)cc3Cc3cc(CCN)cc(c3O)Cc3cc(CCN)cc(c3OCc3csc(-c5nc(C)cs5)n3)Cc3cc(CCN)cc(c3O)C4)cs2)n1 | – | 25% | 19% | –
Cc1ccc(-c2ccc(COc3c4cc(CCN)cc3Cc3cc(CCN)cc(c3O)Cc3cc(CCN)cc(c3OCc3ccc(-c5ccc(C)cn5)nc3)Cc3cc(CCN)cc(c3O)C4)cn2)nc1 | 0.8 µM (≈ 0.769 µg/mL) | 63% | 81% | IC50 [1]: 200 nM
Cc1cccc(-c2cccc(COc3c4cc(CCNC(=N)N)cc3Cc3cc(CCNC(=N)N)cc(c3O)Cc3cc(CCNC(=N)N)cc(c3OCc3cccc(-c5cccc(C)n5)n3)Cc3cc(CCNC(=N)N)cc(c3O)C4)n2)n1.O=C(O)C(F)(F)F | – | 7% | 10% | MIC (Escherichia coli): 4 µg/mL; MIC (Pseudomonas aeruginosa): 4 µg/mL; MIC (Staphylococcus aureus): 4 µg/mL; MIC (Enterococcus faecalis): 4 µg/mL
Cc1ccc(-c2ccc(COc3c4cc(CCNC(=N)N)cc3Cc3cc(CCNC(=N)N)cc(c3O)Cc3cc(CCNC(=N)N)cc(c3OCc3ccc(-c5ccc(C)cn5)nc3)Cc3cc(CCNC(=N)N)cc(c3O)C4)cn2)nc1.O=C(O)C(F)(F)F | 0.8 µM | 62% | 98% | IC50 [1]: 50 nM; CC50 [4]: 128 µg/mL; MIC (Escherichia coli): 4 µg/mL; MIC (Pseudomonas aeruginosa): 4 µg/mL; MIC (Staphylococcus aureus): 4 µg/mL; MIC (Enterococcus faecalis): 4 µg/mL
Cc1csc(-c2nc(COc3c4cc(CCNC(=N)N)cc3Cc3cc(CCNC(=N)N)cc(c3O)Cc3cc(CCNC(=N)N)cc(c3OCc3csc(-c5nc(C)cs5)n3)Cc3cc(CCNC(=N)N)cc(c3O)C4)cs2)n1.O=C(O)C(F)(F)F | 1.6 µM | 54% | 90% | IC50 [1]: 400 nM; CC50 [4]: 16 µg/mL; MIC (Escherichia coli): 4 µg/mL; MIC (Pseudomonas aeruginosa): 4 µg/mL; MIC (Staphylococcus aureus): 4 µg/mL; MIC (Enterococcus faecalis): 4 µg/mL
N=C(N)NCCc1cc2c(O)c(c1)Cc1cc(CCNC(=N)N)cc(c1O)Cc1cc(CCNC(=N)N)cc(c1O)Cc1cc(CCNC(=N)N)cc(c1O)C2.O=C(O)C(F)(F)F | 0.8 µM | 73% | 97% | IC50 [1]: 250 nM; CC50 [4]: 256 µg/mL; MIC (Escherichia coli): 4 µg/mL; MIC (Pseudomonas aeruginosa): 4 µg/mL; MIC (Staphylococcus aureus): 4 µg/mL; MIC (Enterococcus faecalis): 4 µg/mL
O=C(O)Cc1cc2c(O)c(c1)Cc1cc(CC(=O)O)cc(c1O)Cc1cc(CC(=O)O)cc(c1O)Cc1cc(CC(=O)O)cc(c1O)C2 | – | 0% | 7% | –
O=P(O)(O)Cc1cc2c(O)c(c1)Cc1cc(CP(=O)(O)O)cc(c1O)Cc1cc(CP(=O)(O)O)cc(c1O)Cc1cc(CP(=O)(O)O)cc(c1O)C2 | – | 0% | 5% | –
O=S(=O)(O)c1cc2c(O)c(c1)Cc1cc(S(=O)(=O)O)cc(c1O)Cc1cc(S(=O)(=O)O)cc(c1O)Cc1cc(S(=O)(=O)O)cc(c1O)C2 | – | 0% | 0% | –
Cc1csc(-c2nc(COc3c4cc(CC(=O)O)cc3Cc3cc(CC(=O)O)cc(c3O)Cc3cc(CC(=O)O)cc(c3OCc3csc(-c5nc(C)cs5)n3)Cc3cc(CC(=O)O)cc(c3O)C4)cs2)n1 | > 50 µM | – | – | –
Cc1csc(-c2nc(COc3c4cc(CP(=O)(O)O)cc3Cc3cc(CP(=O)(O)O)cc(c3O)Cc3cc(CP(=O)(O)O)cc(c3OCc3csc(-c5nc(C)cs5)n3)Cc3cc(CP(=O)(O)O)cc(c3O)C4)cs2)n1 | 50 µM (≈ 59.5 µg/mL) | – | – | –
O=C(O)c1cn(C2CC2)c2cc(N3CCNCC3)c(F)cc2c1=O [CIPROFLOXACIN] | 2.5 µM (≈ 0.828 µg/mL) | – | – | –
c1ccc(-c2ccccn2)nc1 [DIPYRIDYL] | 160 µM (≈ 25 µg/mL) | – | – | –
CC[C@@H](CO)NCCN[C@@H](CC)CO [ETHAMBUTOL] | 9.8 µM (≈ 2 µg/mL) | – | 65% | –
CCc1cc(C(N)=S)ccn1 [ETHIONAMIDE] | 9 µM (≈ 1.5 µg/mL) | – | – | –
NNC(=O)c1ccncc1 [ISONIAZID] | 0.6 µM (≈ 0.0823 µg/mL) | – | – | –
CO[C@H]1/C=C/O[C@@]2(C)Oc3c(C)c(O)c4c(O)c(c(/C=N/N5CCN(C)CC5)c(O)c4c3C2=O)NC(=O)/C(C)=C\C=C\[C@H](C)[C@H](O)[C@@H](C)[C@@H](O)[C@@H](C)[C@H](OC(C)=O)[C@@H]1C [RIFAMPIN] | 0.24 µM (≈ 0.198 µg/mL) | – | – | –
CN[C@@H]1[C@H](O[C@H]2[C@H](O[C@H]3[C@H](O)[C@@H](O)[C@H](N=C(N)N)[C@@H](O)[C@@H]3N=C(N)N)O[C@@H](C)[C@]2(O)C=O)O[C@@H](CO)[C@H](O)[C@H]1O [STREPTOMYCIN] | 0.7 µM (≈ 0.407 µg/mL) | – | – | –
